Experimental data pooled from the literature.
Protocols differ between the studies behind these lines.
Target: Serine/threonine-protein kinase PAK 2 (PAK2, Homo sapiens, UniProt Q13177)

| SMILES | assay | conditions | quantity | result |
| --- | --- | --- | --- | --- |
| Cn1cc(-c2cccc(N3CCc4c(sc5c4CC(C)(C)C5)C3=O)c2CO)cc(Nc2ccncn2)c1=O | enzyme activity, inhibitor | 1 µM | inhibition | 6% |
| COc1ncccc1-c1cnn2ccc(N3CCN(C(=O)OC(C)C)CC3)nc12 | binding, competition with immobilised ligand | 1 µM | remaining binding | 100% |
| Cn1cncc1[C@](O)(COc1ccc(C#N)cc1-c1ccc(OC(F)(F)F)cc1)c1ccc(C#N)cc1 | cell-free assay, competition with immobilised ligand | 1 µM | remaining binding | 93% |
| Cn1cc(-c2cc(F)cc(N3CCn4c(cc5c4CCCC5)C3=O)c2CO)cc(Nc2ccc(N3CCN(C4COC4)CC3)cn2)c1=O | enzyme activity, inhibitor | 0.1 µM | inhibition | 11% |
| C#Cc1n[nH]c2c(-c3cn([C@@H](C)c4ccccc4)c(=O)[nH]c3=O)cc(F)cc12 | enzyme activity, inhibitor | 0.1 µM | inhibition | 1.7% |
| Nc1ncc(-c2nc(N3CCOCC3)nc(N3CCOCC3)n2)c(C(F)F)n1 | binding, competition with immobilised ligand | 10 µM | remaining binding | 58% |
| O=c1[nH]c2ccccc2n1C1CCN(Cc2ccc(-c3[nH]c4cc5ncnc5cc4nc3-c3ccccc3)cc2)CC1 | cell-free assay | 0.5 µM | remaining signal | 99.2% |
| C#Cc1n[nH]c2c(-c3cn(C(C)c4ccccn4)c(=O)[nH]c3=O)cc(F)cc12 (stereo not drawn) | enzyme activity, inhibitor | 1 µM | inhibition | -6.9% |
| COc1cc(Nc2ncc(F)c(Nc3ccc4c(n3)NC(=O)C(C)(C)O4)n2)cc(OC)c1OC | binding, competition with immobilised ligand | 10 µM | inhibition | 64% |
